Screening results: PubChem, several laboratories
DAGLB inhibitor: blocks human DAGLB lipase activity; HEK293T DAGLB membrane lysate, EnzChek fluorogenic substrate; inhibition, % at 5.17 µM; 340,000 compounds, 0.059% hits; AID 504411; in the data active means inhibition above about 34%;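 further: 0% = enzyme with vehicle and 100% = wells lacking enzyme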
Target sequence (Q8NCG7 whole entry, looked up): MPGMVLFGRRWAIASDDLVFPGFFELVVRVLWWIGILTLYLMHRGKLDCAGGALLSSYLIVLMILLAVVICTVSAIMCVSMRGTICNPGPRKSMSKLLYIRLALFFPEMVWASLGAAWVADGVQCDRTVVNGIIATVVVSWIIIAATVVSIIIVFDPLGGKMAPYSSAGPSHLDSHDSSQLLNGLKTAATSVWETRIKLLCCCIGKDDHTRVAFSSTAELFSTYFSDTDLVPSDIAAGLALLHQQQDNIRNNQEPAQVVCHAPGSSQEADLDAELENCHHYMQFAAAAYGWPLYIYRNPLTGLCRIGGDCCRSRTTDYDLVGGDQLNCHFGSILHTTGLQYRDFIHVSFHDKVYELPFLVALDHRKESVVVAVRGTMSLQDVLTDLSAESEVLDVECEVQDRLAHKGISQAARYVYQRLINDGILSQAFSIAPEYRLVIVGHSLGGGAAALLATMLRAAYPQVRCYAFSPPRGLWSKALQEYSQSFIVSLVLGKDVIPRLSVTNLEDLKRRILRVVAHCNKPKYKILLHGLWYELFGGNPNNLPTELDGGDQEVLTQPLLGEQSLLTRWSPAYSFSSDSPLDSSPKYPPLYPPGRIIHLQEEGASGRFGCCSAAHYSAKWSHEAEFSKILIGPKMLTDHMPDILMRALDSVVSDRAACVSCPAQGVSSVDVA
beta cell repl: MIN6 beta-cell proliferation induction | MIN6 cells proliferation, ATPlite luminescence, 48 h; cells starved in 0.2% serum; 100% = growth in 10% serum | proliferation, % at 10 µM | 330,000 compounds, 0.29% hits | AID 2380;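 active means compounds whose signal lies at least 3.5 SD above the mean of all wells on their plate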;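 further: 0% = DMSO-treated cells in low-serum medium and 100% = 10% serum control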
SKN-1 block: inhibitors of C. elegans SKN-1. C. elegans VP596 Pgst-4::GFP/RFP ratio, acrylamide-induced, 24 h. inhibition, % at 21.8 µM. 360,000 compounds, 0.49% hits;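 active means interference check ratio from 0.5 to 1.5 plus GFP to RFP signal ratio inhibition reaching or exceeding a fixed threshold, cut at about 30% in these data, passing the limit was not always enough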
MsrA act: bovine methionine sulfoxide reductase A activation; AID 602163; activation, % at 10.6 µM; purified bovine MsrA, absorbance read-out; 360,000 compounds, 0.3% hits; in the data active means activation above about 7.5%;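 further: 0% = vehicle and 100% = reference activator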
MsrA inh: bovine MsrA inhibition; purified bovine MsrA, absorbance read-out; inhibition, % at 15.5 µM; 360,000 compounds, 0.75% hits; AID 651718; in the data active means inhibition above about 4.5%;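 further: 0% = vehicle wells with enzyme and 100% = reference inhibitor wells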
MT1-MMP act inh: inhibitors of human MT1-MMP activation | 360,000 compounds, 0.061% hits | GFP/RFP ratio change, % at 20 µM | AID 651647 | HT1080 RFP-PRO-GFP cells, GFP/RFP ratio fluorescence, overnight; percent of plate control window, DMSO zero;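 active means GFP/RFP ratio change of at least 30% with cell ATP level not reduced by more than half and red fluorescence within 50% of control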
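Assay system: HT1080 cells carrying an RFP-PRO-GFP reporter | Dosing: Single dose of 20 µM compound, 1% DMSO final | Incubation: Cells overnight before dosing, compound overnight, 37 °C, 5% CO2 | Evaluation: GFP/RFP fluorescence ratio | Control set: DMSO and RFP-L50D-GFP cell wells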
* marks the source's active call; other numbers are inactive results; / = no result given. A selection: hits, their analogues and other compounds. The true share with any hit is near 1.8%.

SMILES | DAGLB inhibitor | beta cell repl | SKN-1 block | MsrA act | MsrA inh | MT1-MMP act inh
O=C1NC(=O)C2(CCOc3ccc(F)cc32)N1 (stereo not drawn) | / | / | / | / | 0.0 | /
O=C(Nc1ccc2c(c1)OCCO2)C1CCCN1C(=O)Nc1ccc(F)cc1 (stereo not drawn) | -2.4 | -0.8 | -0.1 | -1.9 | 0.4 | -0.3
N#Cc1ccc(CC(=O)c2ccccc2)[nH]c1=O | 3.5 | / | 44.4* | -5.5 | 1.5 | -29.5
O=C1/C(=C\c2ccc(C(F)(F)F)cc2)CSc2sccc21 | -6.6 | -6.7 | 36.5* | -3.5 | -0.4 | 0.5
COc1cccc(CNC(=O)[C@H]2CCCN2C(=O)[C@H]2CCCN2C(=O)N2CCOCC2)c1 | / | / | / | / | -1.0 | /
COc1cc(Nc2ccc(C)cc2)c([N+](=O)[O-])nc1[N+](=O)[O-] | 4.3 | -4.0 | 28.0 | -1.5 | 2.1 | 6.0
COc1ccc(-n2sc3ccc(F)cc3c2=O)cc1 | 2.5 | -7.0 | -2.2 | 12.4* | -0.5 | 8.3
Cc1ccccc1NP(=O)(c1ccccc1)c1nc2ccccc2s1 (stereo not drawn) | -0.7 | 3.2 | -3.3 | 0.2 | -0.1 | -1.5
Cc1ccc(OCc2ccc(C(=O)Nc3nccs3)o2)cc1C | -6.1 | -2.3 | 55.6* | -2.8 | 0.7 | 1.5
Cc1cc(-c2nc3cc(F)ccc3s2)ccc1N | -3.1 | / | 83.2* | -11.6 | 3.7 | 3.4
CC(O)(CS(=O)(=O)Cc1ccccc1)C(=O)Nc1cccc(C(F)(F)F)c1 (stereo not drawn) | -0.5 | -3.2 | 14.1 | 10.3* | 0.0 | -0.6
C[C@@H]1CN([C@@H](C)CO)C(=O)CCCn2cc(nn2)CO[C@H]1CN(C)C(=O)Nc1ccccc1 | / | / | / | / | -0.6 | /
C(/C=C/c1ccco1)=N/N1CCN(c2ccccc2)CC1 | 0.5 | -1.6 | 59.4* | -0.5 | 4.5 | 1.2
COc1ccccc1-c1c(C(F)(F)F)oc2cc(OC(=O)c3cccc([N+](=O)[O-])c3C)ccc2c1=O | 0.0 | -5.7 | 35.8* | -2.2 | 0.2 | 3.5
CCOC(=O)[C@H]1[C@H]2COc3cc(OC)ccc3[C@@H]2N2C(=O)CN(Cc3ccco3)C(=O)[C@@]12C | 0.1 | 6.2 | 9.2 | -10.0 | 0.3 | -1.3
O=C(N/N=C/c1cccs1)c1ccc2ccccc2c1 | -9.8 | -4.8 | 25.1 | -4.7 | 4.0 | -3.9
C=CCN(CC=C)CC(O)CN(c1cc([N+](=O)[O-])ccc1OC)S(=O)(=O)c1ccccc1 (stereo not drawn) | 2.5 | 0.0 | 38.2* | 0.5 | 2.3 | 3.9
C(=Cc1c[nH]c2ccccc12)c1nccc2ccccc12 | -0.1 | / | 48.4* | -1.4 | 0.4 | -72.7
CCCNCc1cc(Cl)c(OCC)c(Cl)c1 | -0.7 | -1.1 | 41.5* | 2.9 | 0.0 | /
Cc1cc(C(=O)CN2C(=O)NC3(CCCc4ccccc43)C2=O)c(C)n1Cc1ccccc1 (stereo not drawn) | 2.4 | -5.4 | 35.8* | 0.1 | 0.3 | -0.2
O=C(/C=C\Nc1ccc2c(c1)OCO2)c1cccs1 | -2.8 | -3.0 | 30.4 | -2.8 | 2.2 | -8.7
COc1ccc(Nc2nc(C(=O)NCCCN3CCOCC3)cs2)cc1 | 1.5 | -0.1 | 33.3* | -10.3 | 1.1 | -13.5
CCCCN1C(=O)Nc2ccccc2S1(=O)=O | -0.4 | -4.2 | -2.3 | -1.3 | -0.7 | 2.0
O=C(c1ccco1)N1N=C(c2cccs2)CC1c1ccccc1O (stereo not drawn) | 3.3 | -3.5 | -9.6 | -5.2 | 5.9* | -2.9
Brc1ccc(CSc2nnc(-c3cccnc3)o2)cc1 | 0.1 | 3.4 | 43.3* | -1.3 | 0.0 | -1.6
SMILES | DAGLB inhibitor | beta cell repl | SKN-1 block | MsrA act | MsrA inh | MT1-MMP act inh
CCCOC1CCCN(C(=O)CCCn2nnnc2CN2CCOCC2)C1 (stereo not drawn) | -1.5 | -0.5 | 6.2 | -5.7 | -0.8 | 0.3
N/C(=N\OC(=O)c1ccco1)c1cccc(Br)c1 | -7.0 | -1.5 | 57.2* | -10.1 | 3.4 | 0.8
O=C(CSC1CCc2ccccc21)NNC(=O)Nc1ccc(Cl)cc1 (stereo not drawn) | / | / | / | / | 0.1 | /
Nc1nc(-c2ccc(Oc3ccccc3)cc2)cs1 | 0.0 | -2.7 | 43.7* | -0.4 | 1.0 | 0.6
Cn1c(N)c(C(=O)COC(=O)CNC(=O)c2ccccc2Cl)c(=O)n(C)c1=O | 0.6 | 4.0 | -1.1 | 2.4 | 0.1 | -3.2
C#Cc1cccc(-n2nnc(C(=O)OC)c2-c2ccccc2)c1 | 0.8 | -0.7 | 38.1* | -1.5 | 1.4 | 0.1
NC(=S)N/N=C/c1cn(-c2ccccc2)nc1-c1cccnc1 | 2.6 | -3.8 | 1.1 | -5.0 | 2.0 | 4.2
Cc1ccc(CNS(=O)(=O)c2ccc(C(F)(F)F)cc2)n1C | / | 0.0 | 3.3 | -0.7 | -0.6 | -2.7
O=C(O)c1ccc2c(c1)[C@@H]1C=CC[C@@H]1[C@H](c1ccccn1)N2 | 1.5 | -1.7 | 43.8* | -4.1 | 3.3 | -4.0
CC1=C(C#N)c2nc(N)c(C#N)c(C)c2/C1=C\c1ccc(-c2ccccc2C(=O)O)o1 | 21.3 | / | 43.4* | -4.8 | 1.4 | 49.2
CCOC(=O)C1CCN(C2=NC(=O)/C(=C/c3ccc(OC)c(OC)c3)S2)CC1 | -0.3 | 0.5 | -0.3 | -8.8 | 3.1 | 2.6
Cc1snc(S(=O)(=O)/C(C#N)=N/Nc2ccc(C(F)(F)F)cc2)c1C#N | 3.5 | -4.7 | 11.2 | 0.6 | 4.6* | -2.7
Cc1ccc(NC(=O)CCC(=O)NNC(=O)c2ccccc2Cl)c(C)c1 | 2.2 | -0.5 | -12.9 | -1.6 | -1.7 | 1.3
CCN(CC)CCN1C(=O)C(=O)/C(=C(/O)c2cnn(-c3ccccc3)c2C)C1c1ccc(C)o1 (stereo not drawn) | -2.2 | -0.4 | 45.8* | 0.7 | 2.1 | -3.3
O=C(/C=C\Nc1cccc(F)c1)c1cccs1 | -3.2 | -1.4 | 69.1* | -4.2 | 1.5 | -2.0
Cc1c(Nc2nc3ccccc3n3cnnc23)cccc1[N+](=O)[O-] | -1.4 | 1.6 | 6.3 | -3.3 | -0.3 | -9.6
COc1ccc(CC2(C)OC(c3ccc([N+](=O)[O-])cc3)=NN2C(C)=O)cc1 (stereo not drawn) | -10.0 | -4.0 | -10.1 | -6.4 | 0.3 | -3.2
Cc1nc2ccccc2nc1OCc1ccccc1 | -8.2 | -0.6 | 46.6* | -11.4 | -0.4 | -1.9
COC1=CC(=O)c2ccccc2C1=O | -0.1 | -6.2 | 0.3 | 14.1* | / | -29.4
Cc1nc(SCC(=O)NC(=O)NCCC(C)C)c2c(-c3cccs3)csc2n1 | -1.4 | 0.0 | -10.1 | -6.7 | 3.0 | -10.4
Cc1ccc(-c2csc(N)n2)cc1 | 1.7 | / | -17.9 | -1.2 | -1.0 | -2.3
CC1=CN2C(=NC(=O)CC2(C)C(=O)N(CC(=O)NC2CCCC2)Cc2ccc(Cl)cc2)C=C1 (stereo not drawn) | 0.9 | 0.5 | 11.5 | -2.5 | 1.1 | 0.3
O=C(CCN1CCN(S(=O)(=O)c2ccc(Cl)cc2)CC1)Nc1ccc(F)cc1 | 1.2 | -3.3 | 46.2* | -0.9 | -0.6 | 2.3
Cc1ccc(CN(C)C[C@H]2OCc3cnnn3CCCC(=O)N([C@H](C)CO)C[C@@H]2C)cc1 | / | / | / | / | 0.0 | /
CN(C)c1ccc(/C=C(/C#N)C(=O)Nc2nc3c(s2)CCN(Cc2ccccc2)C3)cc1 | -26.9 | / | 47.6* | -4.7 | -0.6 | -93.4
O=c1c(-c2ccc(Cl)cc2)coc2c(CN3CCOCC3)c(O)ccc12 | -3.4 | -0.1 | -16.5 | -12.1 | -0.3 | 0.1
